What all share (assay type): cell-based
What all share (details): 10 µM AA

In experiment [1] the target is T1, Kv4.2 K318E mutant channels (co-injected with KChIP1b) (Rattus norvegicus, UniProt Q63881, K318E).
T1 sequence (Q63881 1-630 K318E): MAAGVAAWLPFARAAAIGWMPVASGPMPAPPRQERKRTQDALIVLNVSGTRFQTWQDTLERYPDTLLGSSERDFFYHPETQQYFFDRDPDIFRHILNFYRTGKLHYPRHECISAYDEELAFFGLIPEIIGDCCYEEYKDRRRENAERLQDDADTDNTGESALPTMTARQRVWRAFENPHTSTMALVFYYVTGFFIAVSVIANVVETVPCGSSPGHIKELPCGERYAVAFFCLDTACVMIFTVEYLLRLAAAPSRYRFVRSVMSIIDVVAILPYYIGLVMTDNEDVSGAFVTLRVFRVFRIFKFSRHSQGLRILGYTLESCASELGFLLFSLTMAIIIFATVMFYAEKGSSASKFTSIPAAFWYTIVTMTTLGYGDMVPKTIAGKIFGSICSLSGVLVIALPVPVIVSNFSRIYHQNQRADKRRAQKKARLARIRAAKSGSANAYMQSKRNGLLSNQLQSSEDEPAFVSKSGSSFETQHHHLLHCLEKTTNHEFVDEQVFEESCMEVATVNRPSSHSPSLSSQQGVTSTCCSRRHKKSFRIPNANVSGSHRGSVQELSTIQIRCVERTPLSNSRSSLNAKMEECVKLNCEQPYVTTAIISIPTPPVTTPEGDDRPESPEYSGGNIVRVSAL
The experiment is described as follows: Two-electrode voltage clamp, K318E mutant Kv4.2/KChIP1b in Xenopus oocytes. In a few lines: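 Xenopus oocytes co-expressing rat Kv4.2 (WT or mutant) with equimolar KChIP1b were recorded by two-electrode voltage clamp at room temperature. Peak conductance was calculated as G = I/(Vm − Vh), with Vh = −100 mV, and normalized to each cell's Gmax. It was plotted against step potential without and with 10 μM AA and fit to a first-order Boltzmann function to give V1/2 and slope.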

The target in experiment [2] is T2, Kv4.2 L313F mutant channels (co-injected with KChIP1b) (Rattus norvegicus, UniProt Q63881, L313F).
T2 sequence (Q63881 1-630 L313F): T1 sequence (Q63881 1-630 K318E) with L313F, E318K
The experiment is described as follows: Two-electrode voltage clamp, L313F mutant Kv4.2/KChIP1b in Xenopus oocytes. In a few lines:
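Rat Kv4.2 (WT or QuikChange mutant) RNA co-injected equimolar with KChIP1b, 5–10 ng/oocyte, into Xenopus oocytes held 1–5 d at 17–19 °C. Two-electrode voltage clamp at room temperature in perfused Na/K methanesulfonate HEPES saline, pH 7.4–7.5, with P/−4 or P/−6 leak subtraction. Peak current at +40 mV (from −90 mV) after 10 min of 10 μM AA is expressed relative to pre-AA current. Mean ± SE, n = cells.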

Experiment [3] concerns Kv1.2/Kv2.1 chimeric channel. The experiment is described as follows: Two-electrode voltage clamp of Kv1.2/2.1 chimera K+ currents in Xenopus oocytes. For orientation: In two-electrode clamp one electrode senses voltage and the other passes current.

SMILES strings stand for the structures. Where a chain is given by its changes, count along the chain named.

Consider `CCCCC/C=C\C/C=C\C/C=C\C/C=C\CCCC(=O)O` [AA, arachidonic acid], for which, in experiment [1], the “V1/2 of conductance-voltage curve with AA” value was −25.2 mV, the “shift in V1/2 in the presence of AA” value was “+5 mV” and the “slope factor (k) of Boltzmann fit with AA” value is given as 7.1. In addition, in experiment [1] (10 min), the “inhibition of peak K+ current by AA, effect of mutation” value is reported as “did not impair the inhibition of current by AA”. For the same compound, in experiment [2], the “sensitivity to AA” value is “retained its sensitivity to AA”. The “modulation of Kv1.2/2.1 K+ currents by AA” value in experiment [3] is “not modulated by AA”. The same compound registered an increase in current in experiment [3] (n = 8, +110 mV test potential) of 1.1 ± 2.1%.

(Values after article PMC3667888 (Channels, 2013).)
